Sampled rows, rich in hits. Any-hit rate of the full collection: about 2.8%.
PAFAH2 inh = inhibitors of human PAFAH2; 340,000 tested, 0.99% active; recombinant PAFAH2, FP-rhodamine activity probe, fluorescence polarization; inhibition, % at 3.39 µM; Q99487;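 active means inhibition above the mean over all tested compounds plus 3 SD, cut at about 30% in these data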;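 further: inhibitors block probe labeling of enzyme so polarization drops; 0% = enzyme with DMSO and 100% = wells lacking PAFAH2 protein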
PAFAH1B2 FP inh = inhibitors of human PAFAH1B2; P68402; recombinant PAFAH1B2, FP-rhodamine activity probe, fluorescence polarization; inhibition, % at 3.39 µM; 340,000 tested, 1.2% active; AID 492953;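 active means inhibition above the mean of all tested compounds plus 3 SD, cut at about 24% in these data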;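 further: 0% = enzyme with DMSO and 100% = wells lacking PAFAH1B2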
Target sequence (P68402 whole entry, looked up): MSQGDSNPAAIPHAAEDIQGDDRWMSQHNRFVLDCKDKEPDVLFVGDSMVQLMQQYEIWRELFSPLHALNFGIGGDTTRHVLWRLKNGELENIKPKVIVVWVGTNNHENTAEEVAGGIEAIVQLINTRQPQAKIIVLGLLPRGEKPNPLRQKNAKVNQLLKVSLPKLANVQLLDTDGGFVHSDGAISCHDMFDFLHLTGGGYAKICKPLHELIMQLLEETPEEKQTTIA
HTRA1 inh = HTRA1 (human) protease inhibition | Q92743 | AID 504803 | 340,000 tested, 0.5% active | recombinant HTRA1, FP-rhodamine activity-based probe, fluorescence polarization | inhibition, % at 5.96 µM; in the data active means inhibition above about 36%;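 further: 0% = enzyme with DMSO and 100% = wells lacking enzyme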
PAFAH1B3 inh = PAFAH1B3 (human) inhibition. Q15102. recombinant PAFAH1B3, FP-rhodamine probe, fluorescence polarization. inhibition, % at 3.39 µM. 340,000 tested, 0.28% active;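 active means inhibition above the screen-wide average of all tested compounds plus 3 SD, cut at about 25% in these data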;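 further: 0% = enzyme with DMSO only and 100% = wells lacking PAFAH1B3 protein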
pPAFAH FP inh = pPAFAH (human) enzyme inhibition; inhibition, % at 3.39 µM; Q13093; recombinant pPAFAH, FP-rhodamine probe fluorescence polarization; AID 463082; 330,000 tested, 1.5% active;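 active means inhibition above the mean inhibition across the screen plus 3 SD, cut at about 25% in these data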;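 further: inhibitors block binding of the rhodamine activity-based probe so polarization drops; 0% = enzyme with DMSO and 100% = wells lacking pPAFAH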
Target sequence (Q13093 whole entry, looked up): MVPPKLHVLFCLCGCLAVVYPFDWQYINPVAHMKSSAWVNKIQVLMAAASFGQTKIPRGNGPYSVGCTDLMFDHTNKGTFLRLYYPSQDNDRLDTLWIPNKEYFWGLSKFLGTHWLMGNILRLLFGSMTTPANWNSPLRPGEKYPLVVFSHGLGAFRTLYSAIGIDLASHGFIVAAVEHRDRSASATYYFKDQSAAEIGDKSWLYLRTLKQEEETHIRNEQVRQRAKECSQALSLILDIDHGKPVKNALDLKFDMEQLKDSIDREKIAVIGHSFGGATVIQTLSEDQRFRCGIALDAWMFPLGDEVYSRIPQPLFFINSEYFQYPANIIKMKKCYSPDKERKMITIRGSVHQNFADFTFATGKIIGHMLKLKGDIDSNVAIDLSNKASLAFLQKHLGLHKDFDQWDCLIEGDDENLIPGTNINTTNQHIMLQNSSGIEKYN
mABHD4 FP = inhibits mouse alpha/beta hydrolase domain 4; Q8VD66; purified mABHD4, FP-Rh probe fluorescence polarization; inhibition, % at 8.92 µM; 370,000 tested, 0.54% active; AID 720543;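 active means inhibition exceeding the mean over every tested compound plus 3 SD, cut at about 30% in these data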;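 further: 0% = plate median of compound wells and 100% = S159A mutant with DMSO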
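Test system: mABHD4 protein | Buffer or medium: HEPES pH 7.0 buffer, 150 mM NaCl, 0.01% Pluronic F-127 | Probe or stimulus: FP-Rh fluorescent activity-based probe, added after compound pre-incubation | Timing: Pre-incubation 45 min, probe exposure 60 min, at 25 °C | Technique: Fluorescence polarization, excitation 525 nm, emission 598 nm, BODIPY TMR filters | Repeats: Single well per compound (singlicate)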
PAFAH2 FP conf = PAFAH2 (human) inhibition, confirmed | recombinant PAFAH2, FP-rhodamine activity probe, fluorescence polarization | AID 493030 | 2,300 tested, 65% active | inhibition, % at 3.39 µM | shares compounds with PAFAH2 inh;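 active means mean inhibition over three repeats above a set limit taken from the earlier primary screen, cut at about 30% in these data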;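 further: inhibitor blocks binding of rhodamine activity probe so polarization falls; 0% = enzyme with DMSO and 100% = wells lacking PAFAH2 protein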
* hit, by the source's call; . = no result shown.

SMILES | PAFAH2 inh | PAFAH1B2 FP inh | HTRA1 inh | PAFAH1B3 inh | pPAFAH FP inh | mABHD4 FP | PAFAH2 FP conf
COc1cccc(NC(=O)COC(=O)c2ccccc2F)c1 | 76* | -2 | 5 | 7 | 13 | 4 | 70*
O=C(COC(=O)/C=C/c1ccccc1)NCC1CCCO1 (stereo unspecified) | 37* | 3 | 5 | -1 | 11 | 7 | 23
N#Cc1c(-c2ccccc2)cc(-c2ccccc2)[nH]c1=O | -7 | 4 | 3 | 2 | 3 | -1 | .
C[C@H]1[C@@H](c2ccccc2)OC(O)([C@H](Cc2ccccc2)NC(=O)OC(C)(C)C)CN1C (stereo partly specified) | . | . | . | . | . | 8 | .
Cc1nn(C2CCS(=O)(=O)C2)c(Cl)c1/C=C/C(=O)OCC(=O)Nc1ccc2c(c1)OCO2 (stereo unspecified) | 83* | 3 | 4 | 9 | 2 | 5 | 80*
O=C(COC(=O)c1ccccc1C(=O)c1ccccc1)Nc1cccc([N+](=O)[O-])c1 | 89* | 7 | -12 | -5 | 19 | 1 | 82*
O=C(COC(=O)c1cccc(O)c1)Nc1ccc(OC(F)F)cc1 | 64* | 4 | -9 | 3 | 0 | -22 | 54*
Cc1ccc(-c2ccc(S(=O)(=O)NCC3CCCO3)cc2)cc1 (stereo unspecified) | 15 | 5 | -4 | 4 | 8 | -12 | .
O=C(COC(=O)c1cccc(OC(F)F)c1)NC1CCCC1 | 52* | 0 | 9 | 7 | 24 | -7 | 40*
COC(=O)[C@]12C[C@H](CC(=O)NCC34CC5CC(CC(C5)C3)C4)C(=O)N(Cc3ccccc3)C1=C[C@H](C(C)(C)C)O[C@@H]2C | . | . | . | . | . | -4 | .
Cc1ccc(C)c(S(=O)(=O)N2CCN(C(=O)c3ccc(-n4cncn4)c([N+](=O)[O-])c3)CC2)c1 | 2 | 2 | 4 | 5 | 7 | -3 | .
CCCOc1ccc2c3c(c(=O)oc2c1OCCC)CCCC3 | 35* | 0 | -25 | -7 | 5 | 0 | 19
COc1ccccc1CNC(=O)N1CCC(c2nc3ccc(Cl)cc3[nH]2)CC1 | . | . | . | . | . | -4 | .
O=C1c2[nH]nc(-c3ccccc3)c2C(c2ccc(F)cc2)N1Cc1ccccc1 (stereo unspecified) | . | . | . | . | . | -27 | .
CC(=O)N1CCN(S(=O)(=O)c2cccc(C(=O)OCC(=O)NC(=O)c3cccn3C)c2)CC1 | 35* | 4 | 5 | 4 | 11 | -7 | 32*
COc1cc(/C=N/N=C2/C(=O)Nc3ccccc32)ccc1O | 8 | 5 | 3 | 6 | 3 | -2 | .
CC(C)c1ccc(O)c(NC(=O)c2ncn[nH]2)c1 | 1 | 15 | 4 | 3 | 6 | 14 | .
C[C@H](O)[C@@H]1CN2CCc3c([nH]c4cccc(-c5ccccc5)c34)[C@@H]2C[C@@H]1N(C)CC1CCCCC1 | . | . | . | . | . | -2 | .
CCOC(=O)Cc1csc(NC(=O)c2sc3nc4cc(C)ccc4cc3c2N)n1 | 6 | 3 | -6 | 4 | 24 | 28 | .
O=[N+]([O-])c1ccc(O)c(/C=N/Nc2ccccc2Cl)c1 | 74* | 3 | 2 | 11 | 16 | -3 | 62*
Cc1ccc(-n2c(SCC(=O)c3ccc(Br)cc3)nnc2-c2ccncc2)cc1 | . | . | . | . | . | -4 | .
OCCNc1c2ccccc2nc2c(F)c(F)c(F)c(F)c12 | 1 | 1 | 0 | 14 | 6 | 7 | .
COC(=O)C1=C(C)N(C)C(=NCc2ccc3c(c2)OCO3)NC1c1cccc(F)c1 (stereo unspecified) | . | . | . | . | . | -3 | .
O=C(CSc1nccc(-c2cccs2)n1)Nc1ccc(Cl)cc1 | -12 | 5 | -18 | 12 | -2 | -20 | .
N#Cc1ccccc1NC(=O)COC(=O)c1c[nH]c2ccccc12 | 69* | -4 | -3 | -5 | . | 5 | 67*
SMILES | PAFAH2 inh | PAFAH1B2 FP inh | HTRA1 inh | PAFAH1B3 inh | pPAFAH FP inh | mABHD4 FP | PAFAH2 FP conf
Clc1ccc(-c2nnc(-c3ccccc3Cl)o2)cc1 | -1 | 4 | -14 | 1 | 3 | 5 | .
CCCC(C)NC(=O)c1c2c(nc3ccccc13)CCC2 (stereo unspecified) | 3 | 0 | 10 | 8 | 4 | -2 | .
COC(=O)[C@]12CCCCC=C1N(Cc1ccc(OC)cc1)C(=O)[C@@H]2CC(=O)N1CCSCC1 | . | . | . | . | . | 1 | .
CCS(=O)c1ccccc1C(=O)OCC(=O)Nc1ccc2ccccc2c1 (stereo unspecified) | 70* | 0 | -9 | 11 | 8 | -5 | 67*
CCN(CC)c1ccc(S(=O)(=O)N2CCOCC2)cc1NC(=O)COC(=O)/C=C/c1ccc(O)c(OC)c1 | 65* | 0 | -10 | 3 | . | -9 | 66*
CNS(=O)(=O)c1cccc(C(=O)OCC(=O)Nc2cc(F)ccc2F)c1 | 45* | 7 | -7 | 4 | 7 | -3 | 32*
O=c1c2c(nc3cc(-c4ccccc4)[nH]n13)CCS2 | 43* | 12 | 15 | 5 | 11 | 8 | 4
N/C(CS(=O)(=O)c1ccccc1)=N\OC(=O)c1ccc(F)cc1 | 52* | 3 | 5 | 5 | 9 | 0 | 40*
O=C1OC(C(=O)NCc2ccccc2)Cc2ccccc21 (stereo unspecified) | 35* | 5 | -10 | 12 | 1 | 3 | 20
Cc1ccc(-c2cccc3[nH]cc(C)c23)s1 | . | . | . | . | . | -9 | .
Nc1ccc(C(=O)OCCCc2nc3cc4ccccc4cc3[nH]2)cc1 | 17 | 5 | -7 | 8 | 21 | -2 | .
O=c1cc(C(F)(F)F)nc(SCc2cccc3ccccc23)[nH]1 | 51* | 9 | -55 | 3 | 3 | -34 | 31*
CCCCOC(=O)c1ccc(NC(C)=O)cc1 | -3 | -4 | -1 | 9 | -5 | 0 | .
O=C1/C(=C/c2ccccn2)SC(=S)N1Nc1ncc(C(F)(F)F)cc1Cl | 37* | 19 | -7 | 11 | . | 1 | 18
COc1ccccc1-n1c(C)c2c(OC)cccc(=O)c2c1C | 39* | 4 | 7 | 5 | 13 | -9 | 55*
CC1=C(C(=O)N2CCOCC2)C(c2ccc(O)cc2)NC(=S)N1 (stereo unspecified) | -9 | 6 | 5 | 2 | -1 | -12 | .
O=C(COC(=O)c1ccc(Br)cc1)NCCC1=CCCCC1 | 31* | 3 | -3 | 8 | 19 | -7 | 32*
O=C(COC(=O)c1ccc(S(=O)(=O)N2CCOCC2)cc1)NC1CCCC1 | -2 | 2 | 2 | 3 | 5 | -1 | .
CCOc1ccc(S(=O)(=O)/N=C(/Nc2ccc(C(C)=O)cc2)c2ccccc2)cc1 | 57* | -1 | -12 | 9 | 8 | -20 | 41*
Nc1cc(C(=O)OCC(=O)NCCC2=CCCCC2)ccc1Cl | 52* | 3 | -4 | -5 | 16 | -1 | 38*
COC(=O)[C@]12C[C@H](CC(=O)NCc3ccc(C)o3)C(=O)N(Cc3ccc(Cl)cc3Cl)C1=C[C@H](C1CCCC1)O[C@@H]2C | . | . | . | . | . | -4 | .
CC(=O)N1CCN(C2=Nc3ccccc3Sc3ccccc32)CC1 | . | . | . | . | . | -1 | .
O=C(COC(=O)c1ccccc1C(=O)c1ccccc1)NCCc1ccc(Cl)cc1Cl | 71* | 3 | -46 | 7 | 13 | -26 | 58*
